High-throughput results from PubChem.
In the library only some 3% were active in any assay of this set; here they are far more common.
CendR NRP1 mod – alters CendR peptide binding to human NRP-1; O14786; FAM-RPARPAR peptide binding to NRP-1, fluorescence polarization; inhibition, % at 25 µM; hit rate 0.85% among 360,000;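 active = inhibition or corrected inhibition above about 18%, plus a signal ratio from 0.5 to 1.5, limit read from the data, passing the limit was not always enough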
Target sequence (O14786 whole entry, looked up): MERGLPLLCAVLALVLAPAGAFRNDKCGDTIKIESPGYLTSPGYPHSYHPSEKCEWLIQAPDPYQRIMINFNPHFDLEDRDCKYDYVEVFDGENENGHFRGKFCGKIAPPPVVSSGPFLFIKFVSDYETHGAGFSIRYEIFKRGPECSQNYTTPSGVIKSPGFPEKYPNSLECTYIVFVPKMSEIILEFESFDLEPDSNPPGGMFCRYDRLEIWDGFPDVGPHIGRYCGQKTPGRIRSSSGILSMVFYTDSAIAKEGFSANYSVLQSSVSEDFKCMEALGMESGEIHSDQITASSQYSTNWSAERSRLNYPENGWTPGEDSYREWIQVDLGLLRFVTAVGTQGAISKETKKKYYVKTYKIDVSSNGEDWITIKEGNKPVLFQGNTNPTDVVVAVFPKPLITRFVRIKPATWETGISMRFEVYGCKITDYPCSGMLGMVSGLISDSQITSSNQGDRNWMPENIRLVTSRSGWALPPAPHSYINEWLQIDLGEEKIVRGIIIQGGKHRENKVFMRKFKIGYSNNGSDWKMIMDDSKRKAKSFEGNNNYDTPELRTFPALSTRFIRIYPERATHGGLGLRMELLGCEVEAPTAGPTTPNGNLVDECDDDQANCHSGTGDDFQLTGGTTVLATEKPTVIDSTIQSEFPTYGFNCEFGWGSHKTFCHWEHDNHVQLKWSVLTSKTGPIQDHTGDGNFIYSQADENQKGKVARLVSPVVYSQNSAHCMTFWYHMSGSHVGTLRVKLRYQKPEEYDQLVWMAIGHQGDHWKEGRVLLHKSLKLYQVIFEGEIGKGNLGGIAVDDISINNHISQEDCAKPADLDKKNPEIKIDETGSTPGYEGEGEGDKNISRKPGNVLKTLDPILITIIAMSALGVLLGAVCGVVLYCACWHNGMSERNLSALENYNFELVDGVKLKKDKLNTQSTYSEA
T cruzi inh – blocks replication of Trypanosoma cruzi; T. cruzi beta-gal in NIH3T3, luminescence, 90 h; inhibition, % (test concentration not listed); hit rate 1.4% among 300,000; AID 1885;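 active = mean inhibition across valid replicates above about 55%, limit read from the data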;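 note: signal also drops with host cell toxicity which is not excluded here; higher percent means less beta-gal luminescence so fewer parasites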
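Read-out: Parasite load inhibition, % | Test system: Mouse NIH/3T3 fibroblasts infected with β-gal-expressing T. cruzi Tulahuen C4 | Amount: 5,000 cells/well | Medium: DMEM, 2% fetal bovine serum | Signal: GalScreen β-gal luminescence, detergent lysis, 60 min | Timing: 3 h attach, ≥90 h co-culture | Also added: Tulahuen C4 trypomastigotes, 5000/well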
V-ATPase pH – alters yeast V-ATPase proton transport; S. cerevisiae, pHLuorin cytosolic pH fluorescence; hit rate 0.37% among 350,000; response, % at 10 µM; in the data active = response mostly above about 7.3%, no sharp cut-off; inactive = mostly below about 5.4%; note: actives read high
Yeast superoxide – yeast age-related superoxide inhibition as caloric restriction mimetic; S. cerevisiae aged cells, superoxide DHE fluorescence; active compounds read low; superoxide response (% of plate mean), % at 10 µM; hit rate 0.18% among 330,000; AID 2690;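 active = superoxide response under a set limit, about three screen SD below normal, cut at about 65% in these data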;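 note: yeast aged for seven days with compound at 30 °C before DHE staining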
HIF activator – HIF pathway transcriptional activation. AID 1910. hit rate 0.32% among 300,000. activation, % at 7.5 µM (by protocol). U2OS HRE-luciferase reporter, luminescence; normalized: DMSO 0%, desferrioxamine 100%;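 active = mean activation of at least 10% of the iron chelator positive control signal, with at least half of replicates also reaching 10%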
AI-2 QS modul – modulators of Vibrio harveyi AI-2 quorum sensing system. Vibrio harveyi JMH597 AI-2 luminescence/OD600 ratio, 9 h; active compounds read low; strain lacks LuxN and CqsS sensors; 0 = neutral-control median. activity change, % at 7.5 µM. hit rate 0.4% among 300,000. AID 2094; in the data active = activity change below about -75%, passing the limit was not always enough;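 note: luminescence divided by OD600 gain over 9 h not by final OD600 alone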
Numbers stand for hits; - = inactive; . = no result given.

SMILES	CendR NRP1 mod	T cruzi inh	V-ATPase pH	Yeast superoxide	HIF activator	AI-2 QS modul
Cc1nn2c(NCCCN(C)C)c3c(nc2c1-c1ccccc1)CCC3	-	69	-	-	-	-
CCOC(=O)C1=C(c2cccc(Oc3ccccc3)c2)NC(=S)NC1C (centres undefined)	-	-	-	-	-	-
N=c1c2c(-c3ccccc3)c(-c3ccccc3)n(Cc3ccccc3)c2ncn1CCO	-	57	-	-	-	-
COCCN1C[C@@H](CO)O[C@@H](n2cnc3c(N(C)C(C)C)ncnc32)C1	24	.	.	.	.	.
O=C(c1ccco1)N1CCN(/C(=N/S(=O)(=O)c2cccs2)c2ccccc2Cl)CC1	27	-	-	-	-	-
O=S(=O)(NCC(c1cccnc1)N1CCc2ccccc2C1)c1ccccc1 (centres undefined)	-	-	-	-	-	-
CSc1ccc(CNC(=O)C2CCC(=O)N(CCc3ccc(Cl)cc3)C2)cc1 (centres undefined)	-	.	.	.	.	.
O=C(CNC1CCN(Cc2ccccc2)CC1)Nc1ccc(S(=O)(=O)N2CCCCC2)cc1	-	55	-	-	-	-
Cc1ccc(CNc2ccc3c(c2)OCO3)cc1	-	82	-	-	-	-
COCc1cc(CN2CCCC(C(=O)Nc3cccc(-n4cnnn4)c3)C2)ccc1OC (centres undefined)	-	69.6	-	-	-	-
Nc1c(-c2ccccc2)cnn1-c1cccc(Cl)c1	-	-	-	-	-	-
CC(c1ccon1)N(C)C(=O)c1ccc2nc(Cc3cccc(Cl)c3)oc2c1 (centres undefined)	-	-	-	-	-	-
Cc1nn(C)c(C)c1NS(=O)(=O)c1ccccc1Cl	-	.	-	-	.	.
O=[N+]([O-])c1nn(-c2ccc3c(c2)OCCO3)n(O)c1=NC1CCN(Cc2ccccc2)CC1	-	62	-	-	-	-
O=C(COc1ccccc1)Nc1nnc(-c2ccc(Cl)s2)o1	-	-	-	-	-	-87
S=c1[nH]nc(Cc2ccc(Br)cc2)n1/N=C/c1ccc(Cl)cc1	-	-	-	-	-	-
Cc1ccc(CNC(=O)CCCn2c(=O)[nH]c3ccccc3c2=O)cc1	-	-	-	-	-	-
C/C(=N\NC(=O)c1cccnc1)c1ccccc1	-	-	-	-	-	-
c1ccc(CCc2ccccc2-c2nc(-c3cccnc3)no2)cc1	-	-	-	-	-	-
COc1ccccc1C1C([N+](=O)[O-])=CC([N+](=O)[O-])=CN1C (centres undefined)	-	-	-	-	-	-
COc1ccc(C(=O)NC2CC3CCCC(C2)N3CC(C)C)cc1OC (centres undefined)	-	-	-	-	-	-
COc1ccc2nc(-c3cccc(N)c3)[nH]c2c1	-	-	-	-	13	-
Cc1cccc(C)c1Nc1c(-c2ccccn2)nc2ccccn12	-	61	-	-	28	-
COc1ccc(NS(=O)(=O)c2cc(NC(=O)C3CC3)ccc2N2CCCCC2)cc1	-	-	-	-	-	-
CN(C1CCCCC1)S(=O)(=O)c1ccc(SCC(=O)NC(C)(C)C)nc1	-	.	-	-	.	.
SMILES	CendR NRP1 mod	T cruzi inh	V-ATPase pH	Yeast superoxide	HIF activator	AI-2 QS modul
C#CCNC(=O)C1=C[C@@H](c2ccc(Br)cc2)[C@H](CCCO)[C@@H](OCC)O1	-	-	-	-	-	-
O=C(O)[C@H]1CC=C[C@H]2CCN(Cc3ccc(Cl)c(Cl)c3)C(=O)[C@@H]12	-	.	-	-	.	.
CN(CC1CCCO1)S(=O)(=O)c1ccc(C(=O)Nc2nccs2)cc1 (centres undefined)	-	-	-	-	278.7	-
O=C(O)C(Sc1ccncn1)c1ccccc1 (centres undefined)	-	-	-	-	-	-
COc1ccc(/C=C/C(=O)OCC(=O)NC2CCCCCCC2)cc1	-	.	-	-	.	.
CC(C)c1ccc(NC2CCCN(C(=O)c3cscn3)C2)cc1 (centres undefined)	21	-	-	-	-	-
O=c1cc(-c2ccccc2)nc2nc(CCc3ccccc3)[nH]n12	-	-	16	-	-	-
COc1ccc(-c2oc3c4c(cc(OC)c3c(=O)c2CC=C(C)C)OC(C)(C)C=C4)c(OC)c1	.	65	.	-	-	-
Cc1ccc(CNC(=O)NC2CCCCC2)cc1	-	-	-	-	18	-89
CC1(C(=O)Nc2cnc3ccccc3c2)CCN1Cc1ccc(-c2ccccc2)o1 (centres undefined)	-	.	.	.	.	.
Cc1ccc(-c2ccc(/C=N/NC(=O)c3ccccc3O)o2)cc1	.	-	.	-	-	-
CCOC(=O)c1sc(-c2ccccc2)cc1NC(=O)Nc1ccccc1	-	55	-	-	-	-
O=C(CN1CCC(C(=O)c2ccc(Cl)cc2)CC1)Nc1ccc2c(c1)OCCO2	-	-	-	-	74	-
CN(C)S(=O)(=O)c1ccc(NC(=O)N2CCN(c3cccc(C(F)(F)F)c3)CC2)cc1	-	55	-	-	-	-
CCOC(=O)[C@@H]1[C@H]2COc3cc(OC)ccc3[C@H]2N2C(=O)N(c3ccc(F)cc3)C(=O)[C@@]12C	-	-	-	-	-	-
Oc1ccc(N=Nc2ccc(Br)cc2)c(O)c1	-	60.2	-	-	-	-
O=C(NNC(=S)Nc1ccccc1)c1ccc(O)cc1	-	-	-	-	-	-
CCN(CC(=O)Nc1ccc(NC(C)=O)cc1)C(=O)Cc1ccccc1F	-	-	-	-	-	-
O=C(c1ccccc1)c1cccn1CC(=O)N1CCc2ccccc2C1	-	-	-	-	-	-
O=C(O)c1ccccc1SCC(=O)N1CCCCC1	28	-	-	-	-	-
Cc1cc(Nc2cccc(Cl)c2)nc(-c2ccccc2O)n1	-	-	-	-	-	-
COc1ccc(NC(=O)c2cccs2)cn1	-	-	-	-	19	-
COC(=O)CCSc1cc(NCCOC(C)=O)c([N+](=O)[O-])c2nonc12	-	-	-	-	-	-
O=C(COC(=O)c1ccc(N2CCCC2=O)cc1)c1ccccc1	28	-	-	-	-	-
COc1ccc(CCN=C(N)NS(=O)(=O)c2cccs2)cc1OC	20	-	-	-	-	-
CC(C)(C)c1ccc(S(=O)(=O)N2CCN(c3ncccn3)CC2)cc1	26.9	-	-	-	-	-
CCOc1cc(/C=N/NC(=O)CSc2nncn2C)ccc1OC(=O)c1ccc(Cl)cc1	-	-	-	-	-	-
